Active and inactive are the calls of the source. The rule behind the calls is not given here.
Assays:
[1] = target: Tyrosine-protein kinase Fgr (Homo sapiens) (UniProt P09769); assay: Inhibition of human FGR at 1 uM using polyEY as substrate in presence of 33P-ATP by ProQinase assay
[2] = target: Protein kinase C iota type (Homo sapiens) (UniProt P41743); assay: Inhibition of human PKCiota at 1 uM using 3xChocktide-PKC as substrate in presence of 33P-ATP by ProQinase assay
[3] = target: Serine/threonine-protein kinase WNK1 (Homo sapiens) (UniProt Q9H4A3); assay: Inhibition of recombinant human WNK1 (1 to 661 residues) expressed in baculovirus infected Sf21 cells assessed as remaining activity at 1 uM using YLRRRLSDSNF as substrate incubated for 30 mins in presence of [gamma-33P]ATP by filter binding method relative to control
[4] = target: Activin receptor type-2A (Homo sapiens) (UniProt P27037); assay: Inhibition of human ACVR2A at 1 uM using casein as substrate in presence of 33P-ATP by ProQinase assay
[5] = target: Serine/threonine-protein kinase pim-3 (Homo sapiens) (UniProt Q86V86); assay: Inhibition of human PIM3 at 1 uM using RBER-GSK3 as substrate in presence of 33P-ATP by ProQinase assay
[6] = target: Interleukin-1 receptor-associated kinase 4 (Homo sapiens) (UniProt Q9NWZ3); assay: Inhibition of recombinant human N-terminal GST-tagged IRAK4 (140 to 460 residues) expressed in Escherichia coli assessed as remaining activity at 1 uM using MBP as substrate incubated for 30 mins in presence of [gamma-33P]ATP by filter binding method relative to control
[7] = target: Tyrosine-protein kinase JAK2 (Homo sapiens) (UniProt O60674); assay: Inhibition of human JAK2 at 1 uM using poly(Ala,Glu,Lys,Tyr) as substrate in presence of 33P-ATP by ProQinase assay
Homo sapiens = species on record: Homo sapiens; assay: Inhibition of recombinant human N-terminal His6-tagged PI3Kalpha E542K mutant (2 to 1068 residues)/p85A (1 to 724 residues) expressed in baculovirus expression system at 1 uM using diC8 PIP2 as substrate incubated for 80 mins by ADP-Glo assay
[8] = target: Tyrosine-protein kinase ABL1 (Homo sapiens) (UniProt P00519); assay: Inhibition of human ABL1 at 1 uM using poly(Ala,Glu,Lys,Tyr) as substrate in presence of 33P-ATP by ProQinase assay
[9] = target: Tyrosine-protein kinase BTK (Homo sapiens) (UniProt Q06187); assay: (§1) Inhibition of recombinant human N-terminal His6-tagged BTK (2 to 659 residues) expressed in baculovirus infected Sf21 cells assessed as remaining activity at 1 uM using KVEKIGEGTYGVVYK as substrate incubated for 30 mins in presence of [gamma-33P]ATP by filter binding method relative to control
[10] = target: Fibroblast growth factor receptor 4 (Homo sapiens) (UniProt P22455); assay: Inhibition of human FGFR4 at 1 uM using polyEy as substrate in presence of 33P-ATP by ProQinase assay
[11] = target: Dual specificity tyrosine-phosphorylation-regulated kinase 2 (Homo sapiens) (UniProt Q92630); assay: Inhibition of human DYRK2 at 1 uM using RBER-IRStide as substrate in presence of 33P-ATP by ProQinase assay
[12] = target: CDK4/Cyclin D3 (Homo sapiens) (UniProt P11802+P30281); assay: Inhibition of human CDK4/CycD3 at 1 uM using RBER-CHKtide as substrate in presence of 33P-ATP by ProQinase assay; format: protein-complex assay
[13] = target: Mast/stem cell growth factor receptor Kit (Homo sapiens) (UniProt P10721); assay: Inhibition of human KIT at 1 uM using polyEY as substrate in presence of 33P-ATP by ProQinase assay
[14] = test system: TGF-beta receptor type-1 (Homo sapiens), P36897 [T204D]; assay: as §1, with “GST-tagged TGFBR1 T204D mutant (200” for “His6-tagged BTK (2”, “501” for “659”, “crosstide peptide” for “KVEKIGEGTYGVVYK”
[15] = target: Serine/threonine-protein kinase SIK3 (Homo sapiens) (UniProt Q9Y2K2); assay: as §1, with “GST and HA-tagged SIK3” for “His6-tagged BTK”, “1369” for “659”, “ALNRTSSDSALHRRR” for “KVEKIGEGTYGVVYK”
[16] = target: Ribosomal protein S6 kinase alpha-1 (Homo sapiens) (UniProt Q15418); assay: Inhibition of recombinant human N-terminal His6-tagged RSK1 (1 to 735 residues) expressed in baculovirus infected Sf21 cells assessed as remaining activity at 1 uM using KKLNRTLSVA as substrate incubated for 30 mins in presence of [gamma-33P]ATP by filter binding method relative to control
[17] = target: Serine/threonine-protein kinase pim-2 (Homo sapiens) (UniProt Q9P1W9); assay: Inhibition of recombinant human N-terminal GST-tagged PIM2 (2 to 334 residues) expressed in Escherichia coli assessed as remaining activity at 1 uM using RSRHSSYPAGT as substrate incubated for 30 mins in presence of [gamma-33P]ATP by filter binding method relative to control
U2OS = assay: Inhibition of PI3K in human U2OS cells expressing FLAG-tagged SGK3 assessed as reduction in AKT phosphorylation at S473 residues at 0.01 to 1 uM 1 hr by immunoblot analysis; format: cell-based; conditions: dose 0.01-1 µM
Procedure, shortened: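 Flp-In T-REx U2OS cells were grown in McCoy medium with 10% FBS. Expression of C-terminally FLAG-tagged full-length SGK3 was induced with 0.01 mg/ml doxycycline for 24 h. Cells were treated with inhibitor for 1 h and lysed in phosphatase-inhibitor buffer. Lysates were cleared at 16000 g for 10 min at 4°C, protein was measured by Bradford, and phosphorylation was read by immunoblot with ECL detection.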

[18] = target: Calcium/calmodulin-dependent protein kinase kinase 2 (Homo sapiens) (UniProt Q96RR4); assay: Inhibition of recombinant human N-terminal GST-tagged CAMKKbeta (1 to 541 residues) expressed in Escherichia coli assessed as remaining activity at 1 uM using DGEFLRTSCGSPNYAARRR as substrate incubated for 30 mins in presence of [gamma-33P]ATP by filter binding method relative to control
[19] = target: RAC-alpha serine/threonine-protein kinase (Homo sapiens) (UniProt P31749); assay: Inhibition of human AKT1 at 1 uM using RBER-GSK3 as substrate in presence of 33P-ATP by ProQinase assay
[20] = target: Serine/threonine-protein kinase Nek1 (Homo sapiens) (UniProt Q96PY6); assay: Inhibition of human NEK1 at 1 uM using RBER-CHKtide as substrate in presence of 33P-ATP by ProQinase assay
[21] = target: Mitogen-activated protein kinase 15 (Homo sapiens) (UniProt Q8TD08); assay: Inhibition of human ERK7 at 1 uM using RBER-CHKtide as substrate in presence of 33P-ATP by ProQinase assay

Dual specificity tyrosine-phosphorylation-regulated kinase 2 (Homo sapiens), sequence (Q92630 whole entry): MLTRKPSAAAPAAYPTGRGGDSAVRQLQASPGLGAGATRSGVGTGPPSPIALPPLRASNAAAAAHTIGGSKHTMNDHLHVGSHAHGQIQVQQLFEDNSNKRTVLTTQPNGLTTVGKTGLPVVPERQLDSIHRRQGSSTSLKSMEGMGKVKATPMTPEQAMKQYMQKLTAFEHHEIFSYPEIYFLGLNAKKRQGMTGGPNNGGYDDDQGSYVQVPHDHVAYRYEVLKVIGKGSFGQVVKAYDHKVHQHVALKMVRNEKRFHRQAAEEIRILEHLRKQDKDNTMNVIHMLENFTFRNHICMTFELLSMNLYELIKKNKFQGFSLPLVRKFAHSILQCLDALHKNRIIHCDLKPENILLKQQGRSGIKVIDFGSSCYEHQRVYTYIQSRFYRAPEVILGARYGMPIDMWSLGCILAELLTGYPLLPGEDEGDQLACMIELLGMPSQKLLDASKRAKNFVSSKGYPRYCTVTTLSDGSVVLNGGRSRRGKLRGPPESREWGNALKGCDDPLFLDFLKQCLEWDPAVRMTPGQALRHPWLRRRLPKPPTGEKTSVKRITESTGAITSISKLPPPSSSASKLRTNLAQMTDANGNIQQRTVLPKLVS
Activin receptor type-2A (Homo sapiens), sequence (P27037 whole entry): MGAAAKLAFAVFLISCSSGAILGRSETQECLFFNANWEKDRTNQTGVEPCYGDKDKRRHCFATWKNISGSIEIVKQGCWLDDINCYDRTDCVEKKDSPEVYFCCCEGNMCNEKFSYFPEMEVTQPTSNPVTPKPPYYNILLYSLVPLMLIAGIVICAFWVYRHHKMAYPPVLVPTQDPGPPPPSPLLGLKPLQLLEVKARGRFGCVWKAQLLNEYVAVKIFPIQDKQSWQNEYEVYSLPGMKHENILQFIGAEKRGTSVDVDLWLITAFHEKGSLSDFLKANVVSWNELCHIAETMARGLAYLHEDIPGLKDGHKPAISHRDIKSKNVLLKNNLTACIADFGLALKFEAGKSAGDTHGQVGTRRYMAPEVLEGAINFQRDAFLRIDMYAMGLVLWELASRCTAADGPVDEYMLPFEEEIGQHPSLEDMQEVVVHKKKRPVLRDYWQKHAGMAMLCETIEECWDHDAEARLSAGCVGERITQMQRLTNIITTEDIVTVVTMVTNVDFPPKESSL
Protein kinase C iota type (Homo sapiens), sequence (P41743 whole entry, the tested form may be a part): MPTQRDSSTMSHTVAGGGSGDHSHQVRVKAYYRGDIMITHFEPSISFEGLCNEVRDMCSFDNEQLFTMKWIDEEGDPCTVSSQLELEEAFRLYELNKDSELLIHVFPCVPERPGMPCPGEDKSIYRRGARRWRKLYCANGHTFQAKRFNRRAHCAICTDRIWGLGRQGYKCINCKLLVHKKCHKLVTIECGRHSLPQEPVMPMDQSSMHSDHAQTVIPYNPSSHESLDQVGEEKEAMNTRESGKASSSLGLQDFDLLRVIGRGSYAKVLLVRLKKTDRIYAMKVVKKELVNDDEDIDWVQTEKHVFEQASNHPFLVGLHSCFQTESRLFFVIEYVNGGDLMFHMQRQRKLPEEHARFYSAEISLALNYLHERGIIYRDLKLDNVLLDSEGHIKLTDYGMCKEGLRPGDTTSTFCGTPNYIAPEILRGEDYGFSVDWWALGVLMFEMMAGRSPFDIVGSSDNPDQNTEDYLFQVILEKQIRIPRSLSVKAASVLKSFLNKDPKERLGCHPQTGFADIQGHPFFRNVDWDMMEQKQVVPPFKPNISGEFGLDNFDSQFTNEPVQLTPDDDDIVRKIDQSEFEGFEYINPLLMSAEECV
Serine/threonine-protein kinase SIK3 (Homo sapiens), sequence (Q9Y2K2 whole entry, looked up, the tested form may be a part): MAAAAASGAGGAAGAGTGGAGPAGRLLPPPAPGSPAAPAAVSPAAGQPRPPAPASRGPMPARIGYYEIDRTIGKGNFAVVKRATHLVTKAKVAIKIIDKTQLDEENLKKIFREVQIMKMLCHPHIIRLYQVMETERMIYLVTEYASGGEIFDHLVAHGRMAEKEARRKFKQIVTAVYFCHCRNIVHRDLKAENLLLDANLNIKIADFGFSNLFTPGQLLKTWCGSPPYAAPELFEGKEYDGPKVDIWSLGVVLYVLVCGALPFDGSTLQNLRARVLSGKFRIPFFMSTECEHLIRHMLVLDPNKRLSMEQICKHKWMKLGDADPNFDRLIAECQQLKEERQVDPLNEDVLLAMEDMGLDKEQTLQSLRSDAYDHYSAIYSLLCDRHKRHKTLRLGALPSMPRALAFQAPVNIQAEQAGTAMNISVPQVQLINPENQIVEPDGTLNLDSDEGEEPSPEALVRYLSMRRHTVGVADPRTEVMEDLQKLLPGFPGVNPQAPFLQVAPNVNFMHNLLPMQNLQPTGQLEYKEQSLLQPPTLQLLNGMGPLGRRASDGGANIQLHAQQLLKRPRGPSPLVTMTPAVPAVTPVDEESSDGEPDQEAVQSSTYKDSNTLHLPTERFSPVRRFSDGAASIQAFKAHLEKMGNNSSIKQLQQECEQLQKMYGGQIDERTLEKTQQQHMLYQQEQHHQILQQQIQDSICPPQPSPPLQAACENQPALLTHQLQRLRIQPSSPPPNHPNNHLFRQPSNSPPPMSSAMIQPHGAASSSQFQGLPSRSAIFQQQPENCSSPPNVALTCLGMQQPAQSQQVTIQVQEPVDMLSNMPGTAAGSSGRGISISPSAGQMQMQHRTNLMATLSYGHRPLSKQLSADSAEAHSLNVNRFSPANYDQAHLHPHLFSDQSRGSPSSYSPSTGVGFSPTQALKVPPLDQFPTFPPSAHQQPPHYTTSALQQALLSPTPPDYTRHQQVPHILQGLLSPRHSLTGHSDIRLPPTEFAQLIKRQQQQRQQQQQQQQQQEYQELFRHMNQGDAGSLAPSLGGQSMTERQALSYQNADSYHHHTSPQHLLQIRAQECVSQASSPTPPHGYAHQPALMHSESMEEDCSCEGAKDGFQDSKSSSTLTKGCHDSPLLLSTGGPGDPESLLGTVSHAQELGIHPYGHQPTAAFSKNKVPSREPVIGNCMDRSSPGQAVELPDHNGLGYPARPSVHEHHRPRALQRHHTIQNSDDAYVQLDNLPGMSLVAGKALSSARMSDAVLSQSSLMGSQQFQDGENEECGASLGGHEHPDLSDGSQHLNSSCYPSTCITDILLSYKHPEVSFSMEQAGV
Tyrosine-protein kinase JAK2 (Homo sapiens), sequence (O60674 whole entry, the tested form may be a part): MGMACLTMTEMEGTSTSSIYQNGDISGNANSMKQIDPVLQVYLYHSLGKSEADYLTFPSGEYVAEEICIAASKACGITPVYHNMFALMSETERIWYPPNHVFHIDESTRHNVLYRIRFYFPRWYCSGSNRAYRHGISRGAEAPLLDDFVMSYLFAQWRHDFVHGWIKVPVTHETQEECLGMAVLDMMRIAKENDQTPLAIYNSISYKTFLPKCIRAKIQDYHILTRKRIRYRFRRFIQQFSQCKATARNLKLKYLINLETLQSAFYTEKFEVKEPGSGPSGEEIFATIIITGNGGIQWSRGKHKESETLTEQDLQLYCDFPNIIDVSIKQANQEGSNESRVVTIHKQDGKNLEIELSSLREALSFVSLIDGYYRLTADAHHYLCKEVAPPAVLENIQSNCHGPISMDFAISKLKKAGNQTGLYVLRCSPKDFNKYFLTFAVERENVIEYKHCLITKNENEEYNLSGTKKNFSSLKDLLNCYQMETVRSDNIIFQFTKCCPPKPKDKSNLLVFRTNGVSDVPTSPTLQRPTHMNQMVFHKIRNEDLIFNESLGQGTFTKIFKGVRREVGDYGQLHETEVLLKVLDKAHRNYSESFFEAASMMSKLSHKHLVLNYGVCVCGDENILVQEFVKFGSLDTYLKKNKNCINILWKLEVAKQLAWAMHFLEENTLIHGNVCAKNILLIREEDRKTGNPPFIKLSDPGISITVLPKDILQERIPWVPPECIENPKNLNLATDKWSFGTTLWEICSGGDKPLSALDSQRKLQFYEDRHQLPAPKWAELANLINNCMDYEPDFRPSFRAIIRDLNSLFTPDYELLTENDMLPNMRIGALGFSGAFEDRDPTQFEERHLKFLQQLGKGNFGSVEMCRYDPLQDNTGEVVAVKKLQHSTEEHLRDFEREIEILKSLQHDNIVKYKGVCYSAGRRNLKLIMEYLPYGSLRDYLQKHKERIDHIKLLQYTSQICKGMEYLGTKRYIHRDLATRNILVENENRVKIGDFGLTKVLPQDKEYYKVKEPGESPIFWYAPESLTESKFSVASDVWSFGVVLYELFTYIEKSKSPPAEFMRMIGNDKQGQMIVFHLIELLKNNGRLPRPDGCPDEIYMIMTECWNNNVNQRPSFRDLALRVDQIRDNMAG
TGF-beta receptor type-1 (Homo sapiens), P36897 [T204D], sequence (P36897 whole entry T204D): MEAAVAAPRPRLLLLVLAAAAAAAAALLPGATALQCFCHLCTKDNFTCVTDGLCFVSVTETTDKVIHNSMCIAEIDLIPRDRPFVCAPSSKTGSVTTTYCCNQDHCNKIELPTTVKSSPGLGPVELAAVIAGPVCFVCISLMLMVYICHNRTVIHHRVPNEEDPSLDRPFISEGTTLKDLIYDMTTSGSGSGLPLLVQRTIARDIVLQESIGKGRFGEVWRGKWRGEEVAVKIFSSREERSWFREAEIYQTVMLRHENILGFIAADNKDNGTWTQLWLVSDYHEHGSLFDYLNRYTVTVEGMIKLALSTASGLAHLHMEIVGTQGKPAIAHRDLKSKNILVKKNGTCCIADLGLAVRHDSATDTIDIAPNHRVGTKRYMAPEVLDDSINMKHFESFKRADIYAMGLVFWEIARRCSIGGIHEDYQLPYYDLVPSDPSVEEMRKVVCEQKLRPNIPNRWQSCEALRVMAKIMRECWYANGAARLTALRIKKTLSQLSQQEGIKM

CC(C)(O)CNc1ncc(-c2ccnc(Nc3ccnc(Cl)c3)n2)c(CC2CC2)n1
inhibition [1]: inactive | inhibition [2]: inactive | Activity [3]: 116% | inhibition [4]: inactive | inhibition [5]: inactive | Activity [6]: 133% | inhibition [7]: inactive | inhibition (Homo sapiens): inactive | inhibition [8]: inactive | Activity [9]: 108% | inhibition [10]: inactive | inhibition [11]: inactive | inhibition [12]: inactive | inhibition [13]: inactive | Activity [14]: 123% | Activity [15]: 112% | Activity [16]: 99% | Activity [17]: 113% | inhibition (U2OS): inactive | Activity [18]: 108% | inhibition [19]: inactive | inhibition [20]: inactive | inhibition [21]: inactive
